Columns and labels:
Rattus norvegicus [1] = assay: Gastrointestinal toxicity in albino rat assessed ulcer index at 60 mg/kg, po after 17 hrs; type: organism-based; set-up: dose 60 mg/kg, route oral; conditions: in vivo
How it was run: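 Fasted albino rats (150–200 g; food, not water, withheld 24 h), groups of six, dosed orally at 60 mg/kg; controls got 1% methyl cellulose suspension. Normal diet for 17 h, then sacrifice. Stomach opened along greater curvature, washed, mucosa scored under magnifying glass (0.5 redness to 3.0 for >5 ulcers); severity index = treated group mean score minus control mean.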

Rattus norvegicus [2] = assay: Antiinflammatory activity in Wistar rat assessed as inhibition of carrageenan-induced paw odema at 20 mg/kg, po pretreated 30 mins pre-carrageenan challenge measured after 3 hrs relative to control; type: functional
How it was run: (§1)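 Wistar rats of either sex, 180–200 g, six per group; vehicle 0.5% CMC given orally. […] in sterile 0.9% NaCl, 0.1 mL, injected sub-plantar into the right hind paw 30 min after dosing. Paw volume read by saline-displacement plethysmometer at 2 and 3 h. % inhibition = (Vc−Vt)/Vc × 100.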

Rattus norvegicus [3] = assay: Antiinflammatory activity in Wistar rat assessed as inhibition of carrageenan-induced paw odema at 20 mg/kg, po pretreated 30 mins pre-carrageenan challenge measured after 2 hrs relative to control; type: functional; how it was run: as §1
Gastric mucosa = assay: Inhibition of lipid peroxidation assessed as malondialdehyde level per mg of protein in gastric mucosa isolated from albino rat treated 60 mg/kg, po by UV spectrophotometry; type: functional
How it was run: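 After the ulcer scoring, gastric mucosa was scraped and homogenized in 1.8 mL ice-cold 1.15% KCl. Supernatant (1 mL) received 0.5 mL 30% TCA and 0.5 mL 0.8% TBA, then was heated 30 min at 80 °C. Tubes were chilled 10 min on ice and centrifuged 3000 rpm for 15 min before absorbance was read (TBARS/MDA, Ohkawa method).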

Mus musculus [4] = assay: Central analgesic activity in Swiss albino mouse assessed as reaction time required to elicit thermal stimulus-induced hind paw licking at 20 mg/kg, po after 60 mins by Turner hotplate method; type: functional
How it was run: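 Swiss albino mice of either sex, 25–30 g, six per group. Compounds given orally in 1% CMC; controls received vehicle only. Hot plate held at 53 ± 0.5 °C. Reaction time is the interval from placement on the plate to hind-paw licking or jumping. Measured before dosing (0 min) and 1 h after oral dosing.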

Mus musculus [5] = assay: Peripheral analgesic activity in Swiss albino mouse assessed as inhibition of acetic acid-induced writhing response at 20 mg/kg, po pretreated 1 hr before acetic acid challenge; type: functional; set-up: scale not given: the % may be the effect or the level left
How it was run: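 Swiss albino mice of either sex, 25–30 g, housed singly and habituated 30 min in the test cage. Compounds given orally in 1% CMC; controls received 1% CMC. One hour after dosing, 0.10 mL 1% acetic acid was given i.p. Writhes were counted over 30 min and % protection derived versus control.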

COc1cc(/C=C2\C=C(c3ccc(Cl)cc3)N(Cc3ccccc3)C2=O)ccc1O
UI (Rattus norvegicus [1]): 0.5
inhibition in vivo at 20 mg/kg (Rattus norvegicus [2]): 42%
inhibition in vivo at 20 mg/kg (Rattus norvegicus [3]): 36%
Activity (Gastric mucosa): 0.558 nmol/mg protein

O=C1OC(c2ccc(Cl)cc2)=C/C1=C\c1ccc(Cl)cc1
UI (Rattus norvegicus [1]): 0.2
Activity (Mus musculus [4]): 12.67 s
inhibition in vivo at 20 mg/kg (Rattus norvegicus [2]): 69.1%
Activity (Mus musculus [5]): 44.57%
inhibition in vivo at 20 mg/kg (Rattus norvegicus [3]): 40%
Activity (Gastric mucosa): 0.403 nmol/mg protein

O=C1OC(c2ccc(Cl)cc2)=C/C1=C\c1ccccc1Cl
UI (Rattus norvegicus [1]): 0.2
Activity (Mus musculus [4]): 12.69 s
inhibition in vivo at 20 mg/kg (Rattus norvegicus [2]): 81.5%
Activity (Mus musculus [5]): 53.01%
inhibition in vivo at 20 mg/kg (Rattus norvegicus [3]): 62.7%
Activity (Gastric mucosa): 0.494 nmol/mg protein

O=C1OC(c2ccc(Cl)cc2)=C/C1=C\c1ccc([N+](=O)[O-])cc1
UI (Rattus norvegicus [1]): 0.4
inhibition in vivo at 20 mg/kg (Rattus norvegicus [2]): 36%
inhibition in vivo at 20 mg/kg (Rattus norvegicus [3]): 4%
Activity (Gastric mucosa): 0.549 nmol/mg protein

CC(C)Cc1ccc(C(C)C(=O)O)cc1 (configuration not stated) [IBUPROFEN]
UI (Rattus norvegicus [1]): 0.9
Activity (Mus musculus [4]): 14.4 s
inhibition in vivo at 20 mg/kg (Rattus norvegicus [2]): 89.5%
Activity (Mus musculus [5]): 65.06%
inhibition in vivo at 20 mg/kg (Rattus norvegicus [3]): 80.9%

O=C1/C(=C/c2ccc(Cl)cc2)C=C(c2ccc(Cl)cc2)N1Cc1ccccc1
UI (Rattus norvegicus [1]): 0.1
Activity (Mus musculus [4]): 11.55 s
inhibition in vivo at 20 mg/kg (Rattus norvegicus [2]): 88.9%
Activity (Mus musculus [5]): 57.83%
inhibition in vivo at 20 mg/kg (Rattus norvegicus [3]): 58.7%
Activity (Gastric mucosa): 0.31 nmol/mg protein

O=C1OC(c2ccc(Cl)cc2)=C/C1=C\c1ccc(Cl)cc1Cl
UI (Rattus norvegicus [1]): 0.1
Activity (Mus musculus [4]): 11.86 s
inhibition in vivo at 20 mg/kg (Rattus norvegicus [2]): 72.6%
Activity (Mus musculus [5]): 49.39%
inhibition in vivo at 20 mg/kg (Rattus norvegicus [3]): 53.3%
Activity (Gastric mucosa): 0.388 nmol/mg protein

O=C1/C(=C/c2ccccc2)C=C(c2ccc(Cl)cc2)N1Cc1ccccc1
UI (Rattus norvegicus [1]): 0.6
inhibition in vivo at 20 mg/kg (Rattus norvegicus [2]): 37%
inhibition in vivo at 20 mg/kg (Rattus norvegicus [3]): 24%
Activity (Gastric mucosa): 0.605 nmol/mg protein

O=C1OC(c2ccc(Cl)cc2)=C/C1=C\c1ccccc1[N+](=O)[O-]
UI (Rattus norvegicus [1]): 0.6
inhibition in vivo at 20 mg/kg (Rattus norvegicus [2]): 18.5%
inhibition in vivo at 20 mg/kg (Rattus norvegicus [3]): 4%
Activity (Gastric mucosa): 0.429 nmol/mg protein

COc1ccc(/C=C2\C=C(c3ccc(Cl)cc3)OC2=O)cc1
UI (Rattus norvegicus [1]): 0.5
inhibition in vivo at 20 mg/kg (Rattus norvegicus [2]): 32.3%
inhibition in vivo at 20 mg/kg (Rattus norvegicus [3]): 4%
Activity (Gastric mucosa): 0.545 nmol/mg protein

O=C1/C(=C/c2ccc([N+](=O)[O-])cc2)C=C(c2ccc(Cl)cc2)N1Cc1ccccc1
UI (Rattus norvegicus [1]): 0.4
inhibition in vivo at 20 mg/kg (Rattus norvegicus [2]): 19.8%
inhibition in vivo at 20 mg/kg (Rattus norvegicus [3]): 12%
Activity (Gastric mucosa): 0.403 nmol/mg protein

COc1cc(/C=C2\C=C(c3ccc(Cl)cc3)OC2=O)ccc1OC(C)=O
UI (Rattus norvegicus [1]): 0.3
inhibition in vivo at 20 mg/kg (Rattus norvegicus [2]): 37%
inhibition in vivo at 20 mg/kg (Rattus norvegicus [3]): 24%
Activity (Gastric mucosa): 0.597 nmol/mg protein

COc1ccc(/C=C2\C=C(c3ccc(Cl)cc3)OC2=O)cc1OC
UI (Rattus norvegicus [1]): 0.3
inhibition in vivo at 20 mg/kg (Rattus norvegicus [2]): 36%
inhibition in vivo at 20 mg/kg (Rattus norvegicus [3]): 9.33%
Activity (Gastric mucosa): 0.533 nmol/mg protein

O=C1OC(c2ccc(Cl)cc2)=C/C1=C\c1ccccc1
UI (Rattus norvegicus [1]): 0.9
inhibition in vivo at 20 mg/kg (Rattus norvegicus [2]): 36%
inhibition in vivo at 20 mg/kg (Rattus norvegicus [3]): 18.9%
Activity (Gastric mucosa): 0.522 nmol/mg protein

O=C1/C(=C/c2ccc(F)cc2)C=C(c2ccc(Cl)cc2)N1Cc1ccccc1
UI (Rattus norvegicus [1]): 0.2
Activity (Mus musculus [4]): 13.3 s
inhibition in vivo at 20 mg/kg (Rattus norvegicus [2]): 89.5%
Activity (Mus musculus [5]): 59.03%
inhibition in vivo at 20 mg/kg (Rattus norvegicus [3]): 58.7%
Activity (Gastric mucosa): 0.401 nmol/mg protein

O=C1OC(c2ccc(Cl)cc2)=C/C1=C\c1ccc(F)cc1
UI (Rattus norvegicus [1]): 0.4
Activity (Mus musculus [4]): 12.9 s
inhibition in vivo at 20 mg/kg (Rattus norvegicus [2]): 70.4%
Activity (Mus musculus [5]): 50.6%
inhibition in vivo at 20 mg/kg (Rattus norvegicus [3]): 41.3%
Activity (Gastric mucosa): 0.329 nmol/mg protein
